The source of these data is ChEMBL document CHEMBL1136453, “New classes of antibacterial oxazolidinones with C-5, methylene O-linked heterocyclic side chains” (2003).

Test [1] has as its system Staphylococcus aureus. In words: In vivo antibacterial activity against Staphylococcus aureus after intravenous administration (10 mg/kg) in mice using (MTT) mouse thigh test.
Test [2] concerns Staphylococcus aureus. Put plainly: In vitro minimum inhibitory concentration against coagulase negative Staphylococcus aureus methicillin resistant (CNSMR). The test is classed as functional.
For a further test, the system named is Enterococcus faecalis. Put plainly: In vitro minimum inhibitory concentration against Enterococcus faecalis. The test is classed as functional. A digest of the protocol: (§1)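 Agar dilution per NCCLS protocol with doubling dilutions from 128 to 0.008 mg/L, incubated at 37 °C. Strains came from an in-house culture collection. MIC reported in mg/L.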
The next test deals with Streptococcus pyogenes. In words: In vitro minimum inhibitory concentration against Streptococcus pyogenes penicillin sensitive. Type of test: functional. In outline:
as §1

In test [3] the test system is Staphylococcus aureus. In words: In vitro minimum inhibitory concentration against Staphylococcus aureus Oxford. Type of test: functional. The settings on record: Staphylococcus aureus; read-out: MIC.
In test [4] the test system is Staphylococcus aureus. In words: In vitro minimum inhibitory concentration against Staphylococcus aureus MRQR. The test is classed as functional.
Test [5] can be described thus: In vivo antibacterial activity against Staphylococcus aureus after intravenous administration (5 mg/kg) in mice using (MTT) mouse thigh test.
Test [6] deals with Mus musculus. Described as above.
The subject of test [7] is Mus musculus. In words: In vivo antibacterial activity against Staphylococcus aureus after intravenous administration (10 mg/kg) in mice using (MTT) mouse thigh test.

Structures are written as SMILES. Converted amounts (≈) assume the structure as drawn.

With `O=C1O[C@@H](COc2ccsn2)CN1c1ccc(C2=CCOCC2)c(F)c1`, the figures for the Activity (in the test with Staphylococcus aureus [1]; in test [5]) were 0.21 and 0.01, respectively. Besides, the MIC – broadly, the least concentration at which growth counts as inhibited – worked out at 0.25 µg/mL (≈ 0.664 µM) in the test with Staphylococcus aureus [2]; 0.5 µg/mL (≈ 1.33 µM) with Enterococcus faecalis; 0.5 µg/mL (≈ 1.33 µM) in the test on Streptococcus pyogenes; 0.25 µg/mL (≈ 0.664 µM) in the test with Staphylococcus aureus [3]; 0.25 µg/mL (≈ 0.664 µM) with Staphylococcus aureus [4].
For the compound `CC(=O)NC[C@H]1CN(c2ccc(C3=CCOCC3)c(F)c2)C(=O)O1`, the Activity with Staphylococcus aureus [1] came out at 1.34; in test [5], 0.6. The MIC was 0.13 µg/mL (≈ 0.389 µM) against Staphylococcus aureus [2]; 0.13 µg/mL (≈ 0.389 µM) against Enterococcus faecalis; 0.13 µg/mL (≈ 0.389 µM) against Streptococcus pyogenes; 0.13 µg/mL (≈ 0.389 µM) in the test on Staphylococcus aureus [3]; 0.25 µg/mL (≈ 0.748 µM) with Staphylococcus aureus [4].
For the compound `O=C1O[C@@H](COc2ccccn2)CN1c1ccc(C2=CCOCC2)c(F)c1`, the Activity in the test with Staphylococcus aureus [1] came to 0.15; in test [5], 0. Moreover, the MIC in the test on Staphylococcus aureus [2] worked out at 1 µg/mL (≈ 2.7 µM); in the test on Enterococcus faecalis, 2 µg/mL (≈ 5.4 µM); in the test on Streptococcus pyogenes, 2 µg/mL (≈ 5.4 µM); with Staphylococcus aureus [3], 0.5 µg/mL (≈ 1.35 µM); in the test with Staphylococcus aureus [4], 1 µg/mL (≈ 2.7 µM).
On to `O=C([C@@H](O)CO)N1CC=C(c2ccc(N3C[C@H](COc4ccon4)OC3=O)cc2F)CC1`, for which the Activity was found to be 1.04 in the test on Staphylococcus aureus [1] and 0.63 in test [5]. Moreover, the minimum inhibitory concentration (MIC) against Staphylococcus aureus [2] was determined as 0.5 µg/mL (≈ 1.12 µM); against Enterococcus faecalis it was 1 µg/mL (≈ 2.24 µM); against Streptococcus pyogenes, 0.5 µg/mL (≈ 1.12 µM); with Staphylococcus aureus [3], 0.25 µg/mL (≈ 0.559 µM); against Staphylococcus aureus [4], 0.5 µg/mL (≈ 1.12 µM).
Consider `O=C1O[C@@H](COc2ccon2)CN1c1ccc(C2=CCN(C(=S)CO)CC2)c(F)c1`, for which the Activity is on record as 0.07 with Staphylococcus aureus [1] and -0.01 in test [5]. The MIC was found to be 0.25 µg/mL (≈ 0.577 µM) against Staphylococcus aureus [2]; 0.5 µg/mL (≈ 1.15 µM) with Enterococcus faecalis; 0.25 µg/mL (≈ 0.577 µM) in the test on Streptococcus pyogenes; 0.25 µg/mL (≈ 0.577 µM) with Staphylococcus aureus [3]; 0.5 µg/mL (≈ 1.15 µM) against Staphylococcus aureus [4].
With `O=CN1CC=C(c2c(F)cc(N3C[C@H](COc4ccon4)OC3=O)cc2F)CC1`, the values for the Activity (in the test on Staphylococcus aureus [1]; in [5]) were 0.43 and -0.01, respectively. The MIC worked out at 0.5 µg/mL (≈ 1.23 µM) against Staphylococcus aureus [2]; 1 µg/mL (≈ 2.47 µM) against Enterococcus faecalis; 0.5 µg/mL (≈ 1.23 µM) with Streptococcus pyogenes; 0.25 µg/mL (≈ 0.617 µM) in the test with Staphylococcus aureus [3]; 0.5 µg/mL (≈ 1.23 µM) against Staphylococcus aureus [4].
With `O=C(CO)N1CC=C(c2ccc(N3C[C@H](COc4ccon4)OC3=O)cc2F)CC1`, the Activity was found to be 1.2 in the test with Staphylococcus aureus [1] and 0.71 in [5]. Further, the MIC in the test with Staphylococcus aureus [2] is 0.5 µg/mL (≈ 1.2 µM); against Enterococcus faecalis it was 1 µg/mL (≈ 2.4 µM); in the test on Streptococcus pyogenes, 0.5 µg/mL (≈ 1.2 µM); in the test on Staphylococcus aureus [3], 0.25 µg/mL (≈ 0.599 µM); in the test with Staphylococcus aureus [4], 0.5 µg/mL (≈ 1.2 µM).
For `Cc1no[n+]([O-])c1OC[C@H]1CN(c2ccc(C3=CCOCC3)c(F)c2)C(=O)O1`, the Activity in the test on Staphylococcus aureus [1] is on record as 0.2; in test [5], 0.03. The MIC with Staphylococcus aureus [2] is 2 µg/mL (≈ 5.11 µM); with Enterococcus faecalis it was 2 µg/mL (≈ 5.11 µM); in the test on Streptococcus pyogenes, 4 µg/mL (≈ 10.2 µM); in the test with Staphylococcus aureus [3], 1 µg/mL (≈ 2.56 µM); in the test on Staphylococcus aureus [4], 2 µg/mL (≈ 5.11 µM).
For the compound `O=C(OC[C@@H](O)CO)N1CC=C(c2ccc(N3C[C@H](COc4ccon4)OC3=O)cc2F)CC1`, the figures for the Activity (in the test with Staphylococcus aureus [1]; in test [5]) were 0.48 and 0.27, respectively. Also, the MIC came to 0.5 µg/mL (≈ 1.05 µM) against Staphylococcus aureus [2]; 1 µg/mL (≈ 2.09 µM) in the test with Enterococcus faecalis; 0.5 µg/mL (≈ 1.05 µM) in the test on Streptococcus pyogenes; 0.25 µg/mL (≈ 0.524 µM) with Staphylococcus aureus [3]; 0.5 µg/mL (≈ 1.05 µM) in the test with Staphylococcus aureus [4].
For the compound `C[C@H](O)C(=O)N1CC=C(c2c(F)cc(N3C[C@H](COc4ccon4)OC3=O)cc2F)CC1`, the results for the Activity (with Staphylococcus aureus [1]; in [5]) were 1.16 and 0.64, respectively. Also, the MIC came out at 0.5 µg/mL (≈ 1.11 µM) against Staphylococcus aureus [2]; 1 µg/mL (≈ 2.23 µM) against Enterococcus faecalis; 1 µg/mL (≈ 2.23 µM) against Streptococcus pyogenes; 0.5 µg/mL (≈ 1.11 µM) in the test with Staphylococcus aureus [3]; 0.5 µg/mL (≈ 1.11 µM) with Staphylococcus aureus [4].
As to `CS(=O)(=O)C[C@@H](O)C(=O)N1CC=C(c2c(F)cc(N3C[C@H](COc4ccon4)OC3=O)cc2F)CC1`, the Activity with Staphylococcus aureus [1] stood at 1.42; in test [5], 1.02. In addition, the MIC in the test on Staphylococcus aureus [2] is 0.25 µg/mL (≈ 0.474 µM); against Enterococcus faecalis, 0.5 µg/mL (≈ 0.948 µM); in the test on Streptococcus pyogenes, 0.5 µg/mL (≈ 0.948 µM); in the test on Staphylococcus aureus [3] it was 0.25 µg/mL (≈ 0.474 µM); in the test on Staphylococcus aureus [4] it was 0.25 µg/mL (≈ 0.474 µM).
With `C[C@H](O)C(=O)N1CC=C(c2ccc(N3C[C@H](COc4cnsn4)OC3=O)cc2F)CC1`, the Activity is reported as 1.14 in the test with Staphylococcus aureus [1] and 0.43 in test [5]. In addition, the MIC turned out to be 0.5 µg/mL (≈ 1.11 µM) in the test with Staphylococcus aureus [2]; 1 µg/mL (≈ 2.23 µM) in the test on Enterococcus faecalis; 1 µg/mL (≈ 2.23 µM) in the test on Streptococcus pyogenes; 0.25 µg/mL (≈ 0.557 µM) in the test with Staphylococcus aureus [3]; 0.5 µg/mL (≈ 1.11 µM) against Staphylococcus aureus [4].
As to `O=C1O[C@@H](COc2ccon2)CN1c1ccc(C2=CCOCC2)c(F)c1`, the Activity was 0.06 in the test with Staphylococcus aureus [1] and -0.07 in test [5]. Further, the MIC against Staphylococcus aureus [2] was 0.5 µg/mL (≈ 1.39 µM); with Enterococcus faecalis, 1 µg/mL (≈ 2.78 µM); in the test with Streptococcus pyogenes, 0.5 µg/mL (≈ 1.39 µM); in the test on Staphylococcus aureus [3], 0.5 µg/mL (≈ 1.39 µM); against Staphylococcus aureus [4], 0.5 µg/mL (≈ 1.39 µM).
`O=C([C@@H](O)CO)N1CC=C(c2c(F)cc(N3C[C@H](CO)OC3=O)cc2F)CC1`: the Activity in the test on Staphylococcus aureus [1] was found to be 1.01; in [5], 0.59. Further, the minimal inhibitory concentration (MIC) amounted to 0.25 µg/mL (≈ 0.628 µM) in the test with Staphylococcus aureus [2]; 1 µg/mL (≈ 2.51 µM) with Enterococcus faecalis; 0.5 µg/mL (≈ 1.26 µM) in the test with Streptococcus pyogenes; 0.25 µg/mL (≈ 0.628 µM) in the test with Staphylococcus aureus [3]; 0.5 µg/mL (≈ 1.26 µM) in the test with Staphylococcus aureus [4].
For the compound `CC(O)C(=O)N1CC=C(c2c(F)cc(N3C[C@H](COc4ccon4)OC3=O)cc2F)CC1` (single isomer, unassigned), the Activity in the test with Staphylococcus aureus [1] turned out to be 1.02; in test [5], 0.49. The MIC against Staphylococcus aureus [2] is 0.5 µg/mL (≈ 1.11 µM); with Enterococcus faecalis it was 1 µg/mL (≈ 2.23 µM); with Streptococcus pyogenes it was 1 µg/mL (≈ 2.23 µM); in the test with Staphylococcus aureus [3], 0.5 µg/mL (≈ 1.11 µM); against Staphylococcus aureus [4], 0.5 µg/mL (≈ 1.11 µM).
On to `CC(=O)NC[C@H]1CN(c2ccc(N3CCOCC3)c(F)c2)C(=O)O1` [LINEZOLID], for which the Activity is 0.05 with Mus musculus [6] and 1.4 in the test with Mus musculus [7]. For the same compound, the minimal inhibitory concentration (MIC) against Staphylococcus aureus [2] was 0.5 µg/mL (≈ 1.48 µM); against Streptococcus pyogenes, 1 µg/mL (≈ 2.96 µM); in the test on Staphylococcus aureus [3] it was 0.5 µg/mL (≈ 1.48 µM); in the test with Staphylococcus aureus [4], 1 µg/mL (≈ 2.96 µM).
For the compound `O=C([C@@H](O)CO)N1CC=C(c2c(F)cc(N3C[C@H](COc4ccon4)OC3=O)cc2F)CC1` [POSIZOLID], the Activity is reported as 0.98 in the test with Staphylococcus aureus [1] and 0.7 in test [5]. The MIC against Staphylococcus aureus [2] is 0.5 µg/mL (≈ 1.07 µM); against Enterococcus faecalis, 0.5 µg/mL (≈ 1.07 µM); against Streptococcus pyogenes, 0.25 µg/mL (≈ 0.537 µM); in the test with Staphylococcus aureus [3], 0.25 µg/mL (≈ 0.537 µM); against Staphylococcus aureus [4] it was 0.5 µg/mL (≈ 1.07 µM).
